Calls of active or inactive are those of the source. The calls are words filed in the database; no cut-off is given here.
Assays:
HT-29 [1] = experiment: Cytotoxicity against human HT-29 cells after 48 hrs by MTS assay; format: functional, cell-based; conditions: HT-29, 48 h
Summary of the method: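 HT29 cells maintained in RPMI with 10% FBS. 5×10^3 cells/well were left to adhere 24 h, then exposed 48 h to compound (DMSO stock diluted in DMEM, 0.5–50 µM). MTS absorbance at 490 nm normalized to control. IC50 from sigmoidal variable-slope fit. Triplicates, at least two independent experiments.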

Bos taurus = species: Bos taurus; experiment: Inhibition of bovine brain tubulin polymerization at 10 uM after 1 hrs by fluorescence assay
Summary of the method: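 Compound at 10 µM final, DMSO as control. Fluorescence (ex 360, em 440 nm) read every 10 s for 1 h at 37°C, duplicate wells.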

HT-29 [2] = experiment: Induction of apoptosis in human HT-29 cells at 2.5 uM after 24 hrs by PE annexin V and 7-Aminoactinomycin D staining-based flow cytometry; format: functional
Summary of the method: (§1)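 HT29 cells (RPMI, 10% FBS) treated with 1.25, 2.5 or 5 μM, or DMSO control, for 24 h at 37 °C. Cells then harvested, washed twice in cold PBS and resuspended at 1×10^6 cells/ml in binding buffer. Stained with PE annexin V and 7-AAD for 15 min at RT in the dark, then analysed by flow cytometry. 7-AAD-positive cells counted as dead.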

MCF7 = experiment: Cytotoxicity against human MCF7 cells after 48 hrs by MTS assay; format: functional, cell-based; conditions: MCF7, 48 h
Summary of the method: (§2)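 A549, MCF-7 and UACC903 cells grown in DMEM with 10% FBS at 37°C, 5% CO2. 5×10^3 cells/well were left to adhere 24 h, then treated 48 h with compound (DMSO stock diluted in DMEM, 0.5–50 µM). MTS read at 490 nm and normalized to control. Dose-response fitted as sigmoidal, variable slope. Triplicates from at least two independent experiments.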

HT-29 [3] = experiment: Induction of apoptosis in human HT-29 cells assessed as DNA fragmentation at 5 uM after 48 hrs by TUNEL assay; format: functional, cell-based
Summary of the method: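 1×10^5 HT29 cells/well grown 24 h in 10% serum medium, then exposed to 5 µM compound. Fragmented DNA stained with ApopTag Red in situ kit, Hoechst nuclear counterstain. Red TUNEL-positive versus blue total nuclei scored by fluorescence microscopy.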

HT-29 [4] = experiment: Induction of apoptosis in human HT-29 cells assessed as viable cells at 2.5 uM after 24 hrs by PE annexin V and 7-Aminoactinomycin D staining-based flow cytometry (reference value: 93.2%); format: functional; conditions: HT-29, 24 h, read-out: Activity
Summary of the method: (§3)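 HT29 cells were treated with 1.25–5.0 µM compound or DMSO for 24 h at 37°C, harvested by low-speed centrifugation and washed twice in cold PBS. They were resuspended in binding buffer at 1×10^6 cells/ml, stained with PE annexin V and 7-AAD for 15 min at RT in the dark, and quantified by flow cytometry.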

HT-29 [5] = experiment: Induction of apoptosis in human HT-29 cells assessed as late apoptosis or necrotic cells at 5 uM after 24 hrs by PE annexin V and 7-Aminoactinomycin D staining-based flow cytometry (reference value: 4.1%); format: functional; summary of the method: as §3
HT-29 [6] = experiment: Induction of apoptosis in human HT-29 cells assessed as early apoptotic cells at 2.5 uM after 24 hrs by PE annexin V and 7-Aminoactinomycin D staining-based flow cytometry (reference value: 1.37%); format: functional; summary of the method: as §3
HT-29 [7] = experiment: Induction of apoptosis in human HT-29 cells at 1.25 uM after 24 hrs by PE annexin V and 7-Aminoactinomycin D staining-based flow cytometry; format: functional; summary of the method: as §1
HT-29 [8] = experiment: Induction of apoptosis in human HT-29 cells assessed as late apoptosis or necrotic cells at 1.25 uM after 24 hrs by PE annexin V and 7-Aminoactinomycin D staining-based flow cytometry (reference value: 4.1%); format: functional; summary of the method: as §3
UACC-903 = experiment: Cytotoxicity against human UACC903 cells after 48 hrs by MTS assay; format: functional, cell-based; conditions: UACC-903, 48 h; summary of the method: as §2
HT-29 [9] = experiment: Induction of apoptosis in human HT-29 cells after 24 hrs by PE annexin V and 7-Aminoactinomycin D staining-based flow cytometry; format: functional, cell-based; summary of the method: as §3
HT-29 [10] = experiment: Induction of apoptosis in human HT-29 cells assessed as dead cells at 5 uM after 24 hrs by PE annexin V and 7-Aminoactinomycin D staining-based flow cytometry (reference value: 1.33%); format: functional; summary of the method: as §1
HT-29 [11] = experiment: Induction of apoptosis in human HT-29 cells at 5 uM after 24 hrs by PE annexin V and 7-Aminoactinomycin D staining-based flow cytometry (reference value: 6.8%); format: functional; summary of the method: as §1
HT-29 [12] = experiment: Induction of apoptosis in human HT-29 cells assessed as early apoptotic cells at 1.25 uM after 24 hrs by PE annexin V and 7-Aminoactinomycin D staining-based flow cytometry (reference value: 1.37%); format: functional; summary of the method: as §3
HT-29 [13] = experiment: Induction of apoptosis in human HT-29 cells assessed as increase in caspase 3/7 activation after 24 hrs by fluorescence spectrophotometry; format: functional, cell-based
Summary of the method: (§4)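 HT29 cells seeded at 1×10^4/well and grown 24 h, then treated 24 h with 1.25–5 µM compound or DMSO. Equal volume of Apo-ONE caspase-3/7 reagent added, shaken 30 s, incubated 2 h at RT. Cleaved-substrate fluorescence read at ex 498/em 521 nm, expressed relative to DMSO cells. Means ± SD, triplicate, one representative experiment.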

HT-29 [14] = experiment: Induction of apoptosis in human HT-29 cells assessed as dead cells at 1.25 uM after 24 hrs by PE annexin V and 7-Aminoactinomycin D staining-based flow cytometry (reference value: 1.33%); format: functional; summary of the method: as §1
HT-29 [15] = experiment: Induction of apoptosis in human HT-29 cells assessed as dead cells at 2.5 uM after 24 hrs by PE annexin V and 7-Aminoactinomycin D staining-based flow cytometry (reference value: 1.33%); format: functional; summary of the method: as §1
HT-29 [16] = experiment: Induction of apoptosis in human HT-29 cells assessed as increase in caspase 3/7 activation after 24 hrs by fluorescence spectrophotometry relative to control; format: functional; parameters: concentration or dose not given beside the values; summary of the method: as §4
HT-29 [17] = experiment: Induction of apoptosis in human HT-29 cells assessed as early apoptotic cells at 5 uM after 24 hrs by PE annexin V and 7-Aminoactinomycin D staining-based flow cytometry (reference value: 1.37%); format: functional; summary of the method: as §3
HT-29 [18] = experiment: Inhibition of AKT expression in human HT-29 cells assessed as total AKT level at 2 uM after 24 hrs by Western blotting; format: functional, cell-based
Summary of the method: (§5)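 HT29 cells treated 24 h with 1 or 2 µM compound or no drug. Lysed in HEPES/NaCl/EDTA/NP40 buffer with phosphatase and protease inhibitors. Protein equalized by Bradford, run on 10% gels, semi-dry transfer to nitrocellulose, blocked in 5% milk. Pan-Akt or phospho-Akt rabbit polyclonal primaries overnight at 4°C, HRP secondaries, chemiluminescence. β-actin loading control.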

A549 = experiment: Cytotoxicity against human A549 cells after 48 hrs by MTS assay; format: functional, cell-based; conditions: A549, 48 h; summary of the method: as §2
HT-29 [19] = experiment: Induction of apoptosis in human HT-29 cells assessed as viable cells at 1.25 uM after 24 hrs by PE annexin V and 7-Aminoactinomycin D staining-based flow cytometry (reference value: 93.2%); format: functional; conditions: HT-29, 24 h, read-out: Activity; summary of the method: as §3
[20] = biological target: RAC-alpha serine/threonine-protein kinase (Homo sapiens) (UniProt P31749); experiment: Inhibition of AKT phosphorylation in human HT-29 cells assessed as p-AKT level at 2 uM after 24 hrs by Western blotting; format: cell-based; summary of the method: as §5
HT-29 [21] = experiment: Induction of apoptosis in human HT-29 cells assessed as viable cells at 5 uM after 24 hrs by PE annexin V and 7-Aminoactinomycin D staining-based flow cytometry (reference value: 93.2%); format: functional; conditions: HT-29, 24 h, read-out: Activity; summary of the method: as §3
[22] = biological target: RAC-alpha serine/threonine-protein kinase (Homo sapiens) (UniProt P31749); experiment: Inhibition of AKT phosphorylation in human HT-29 cells assessed as p-AKT level at 1 uM after 24 hrs by Western blotting; format: cell-based; summary of the method: as §5
MEF = experiment: Cytotoxicity against mouse MEF cells after 48 hrs by MTS assay; format: cell-based
Summary of the method: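 Mouse embryonic fibroblasts exposed to compound for 48 h; viability then read by MTS colorimetric assay. IC50 derived from the viability data.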

HT-29 [23] = experiment: Inhibition of AKT expression in human HT-29 cells assessed as total AKT level at 1 uM after 24 hrs by Western blotting; format: functional, cell-based; summary of the method: as §5
HT-29 [24] = experiment: Induction of apoptosis in human HT-29 cells assessed as late apoptosis or necrotic cells at 2.5 uM after 24 hrs by PE annexin V and 7-Aminoactinomycin D staining-based flow cytometry (reference value: 4.1%); format: functional; summary of the method: as §3

Sequence of RAC-alpha serine/threonine-protein kinase (Homo sapiens) (P31749 whole entry): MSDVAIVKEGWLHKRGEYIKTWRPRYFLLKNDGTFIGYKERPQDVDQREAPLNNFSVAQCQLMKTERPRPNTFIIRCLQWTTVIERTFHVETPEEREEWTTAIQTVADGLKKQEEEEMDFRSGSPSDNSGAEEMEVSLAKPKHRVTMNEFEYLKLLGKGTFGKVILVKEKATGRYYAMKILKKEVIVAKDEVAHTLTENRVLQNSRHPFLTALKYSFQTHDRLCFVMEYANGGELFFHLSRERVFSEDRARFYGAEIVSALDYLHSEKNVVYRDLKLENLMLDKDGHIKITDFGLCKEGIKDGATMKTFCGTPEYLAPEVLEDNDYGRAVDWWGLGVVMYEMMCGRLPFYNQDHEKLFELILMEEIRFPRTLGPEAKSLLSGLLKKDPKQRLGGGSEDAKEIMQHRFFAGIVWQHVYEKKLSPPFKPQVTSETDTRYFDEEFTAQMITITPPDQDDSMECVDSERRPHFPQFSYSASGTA

O=C1C(=O)N(CCCN=C=S)c2c(Br)cc(Br)cc21
IC50 (HT-29 [1]): 1560 nM | inhibition (Bos taurus): 62% | Activity (HT-29 [2]): 21.23% | IC50 (MCF7): 8960 nM | Activity (HT-29 [3]): Active | viability at 2.5 µM (HT-29 [4]): 78.8% | Activity (HT-29 [5]): 48.5% | Activity (HT-29 [6]): 6.93% | Activity (HT-29 [7]): 8.54% | Activity (HT-29 [8]): 3.79% | IC50 (UACC-903): 4370 nM | Activity (HT-29 [9]): Dose-dependent effect | Activity (HT-29 [10]): 8.22% | Activity (HT-29 [11]): 61.5% | Activity (HT-29 [12]): 2.83% | Activity (HT-29 [13]): Dose-dependent effect | Activity (HT-29 [14]): 1.92% | Activity (HT-29 [15]): 2.9% | fold change (FC) (HT-29 [16]): 16 | Activity (HT-29 [17]): 4.78% | inhibition (HT-29 [18]): Active | IC50 (A549): 2130 nM | viability at 1.25 µM (HT-29 [19]): 91.5% | inhibition [20]: Active | viability at 5 µM (HT-29 [21]): 38.5% | inhibition [22]: inactive | IC50 (MEF): > 20000 nM | inhibition (HT-29 [23]): inactive | Activity (HT-29 [24]): 11.4%

N#CSCc1ccc(CN2C(=O)C(=O)c3cc(Br)cc(Br)c32)cc1
IC50 (HT-29 [1]): 1140 nM | inhibition (Bos taurus): 71% | Activity (HT-29 [2]): 39.46% | IC50 (MCF7): 24700 nM | Activity (HT-29 [3]): Active | viability at 2.5 µM (HT-29 [4]): 60.6% | Activity (HT-29 [5]): 52.9% | Activity (HT-29 [6]): 10.6% | Activity (HT-29 [7]): 11.47% | Activity (HT-29 [8]): 4.46% | IC50 (UACC-903): 2230 nM | Activity (HT-29 [9]): Dose-dependent effect | Activity (HT-29 [10]): 11.4% | Activity (HT-29 [11]): 66.98% | Activity (HT-29 [12]): 4.42% | Activity (HT-29 [13]): Dose-dependent effect | Activity (HT-29 [14]): 2.59% | Activity (HT-29 [15]): 7.76% | fold change (FC) (HT-29 [16]): 16 | Activity (HT-29 [17]): 2.68% | inhibition (HT-29 [18]): Active | IC50 (A549): 2530 nM | viability at 1.25 µM (HT-29 [19]): 88.5% | viability at 5 µM (HT-29 [21]): 33.1% | inhibition [22]: inactive | IC50 (MEF): > 20000 nM | inhibition (HT-29 [23]): Active | Activity (HT-29 [24]): 21.1%
